The values that follow come from ChEMBL document CHEMBL2429759, “Anti-tumor activity evaluation of novel chrysin-organogermanium(IV) complex in MCF-7 cells” (Bioorg Med Chem Lett, 2013).

For series [1], the system named is MCF-10A. Put plainly: Disruption of cell integrity in human MCF10A cells at 10 ug/ml by immunofluorescence analysis relative to control. Type of series: ADME, cell-based.
Series [2] concerns MCF-10A. Put plainly: Disruption of microfilament organization in human MCF10A cells at 10 ug/ml by immunofluorescence analysis relative to control. Type of series: ADME, cell-based.
Series [3] concerns MCF-10A. The series can be described thus: Antimigratory activity against human MCF10A cells at 10 ug/ml by wound-healing assay. Type of series: ADME, cell-based. In short, it runs like this:
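Scratch wound-healing: monolayers wounded with a p200 pipette tip, kept with or without complex; images taken at 0 and 24 h; reference lines drawn equidistant.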

In series [4] the test system is MCF-10A. The series can be described thus: Growth inhibition of human MCF10A cells at 30 ug/ml by MTT assay. The class given is cell-based. The note with it: mcf-10a.
The subject of series [5] is MCF-10A. The series can be described thus: Growth inhibition of human MCF10A cells at 20 ug/ml by MTT assay. As to conditions: mcf-10a. The class given is cell-based.
For series [6], the system named is MCF-10A. Put plainly: Growth inhibition of human MCF10A cells at 5 ug/ml by MTT assay. Type of series: cell-based. The note with it: mcf-10a.
Series [7] concerns MCF-10A. The series can be described thus: Growth inhibition of human MCF10A cells at 10 ug/ml by MTT assay. The class given is cell-based. As to conditions: mcf-10a.

With “5-hydroxy-2-phenyl-7-(triphenylgermyloxy)-4H-chromen-4-one ethanol”, the Activity entry with MCF-10A [1] is listed as “Non-toxic”; with MCF-10A [2], “Non-toxic”; in the series on MCF-10A [3], “Toxic”. Further, the “growth inhibition (GI)” value in the series with MCF-10A [4] is 27.25%; in the series on MCF-10A [5] it was 23.67%; with MCF-10A [6], 4.822%; in the series on MCF-10A [7], 12.3%.
